# High-throughput results from PubChem.
# ROMK primary: human ROMK K+ channel modulation, primary screen; B-score at 10 µM; 130,000 compounds, 2% hits; P48048; Tet-inducible ROMK, thallium flux fluorescence; actives lie on both sides; AID 1918;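 active = signal ratio slope over the read window, or its plate-corrected B-score, at least 3 SD from the plate mean, either direction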;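 also: B-score of the F/F0 ratio slope over 7 to 12 s after thallium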
# Target sequence (P48048 whole entry, looked up): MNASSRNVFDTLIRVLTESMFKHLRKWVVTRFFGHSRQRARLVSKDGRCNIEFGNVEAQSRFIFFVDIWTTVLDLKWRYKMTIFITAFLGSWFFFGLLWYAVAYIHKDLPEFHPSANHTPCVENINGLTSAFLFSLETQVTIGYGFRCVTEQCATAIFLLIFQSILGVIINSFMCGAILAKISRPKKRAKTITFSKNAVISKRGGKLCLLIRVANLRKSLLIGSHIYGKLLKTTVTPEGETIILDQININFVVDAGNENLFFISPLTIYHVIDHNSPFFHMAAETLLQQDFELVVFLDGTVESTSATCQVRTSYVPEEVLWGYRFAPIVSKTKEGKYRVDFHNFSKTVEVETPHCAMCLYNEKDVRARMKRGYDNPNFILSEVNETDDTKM
# Cl transport mod: modulators of human KCC2 chloride dependent transport | AID 1456 | 190,000 compounds, 2.2% hits | Q9H2X9 | KCC2 cells, thallium flux FluoZin-2 fluorescence | B-score of Tl+ flux slope (higher = more flux/activation; lower = inhibition) at 10 µM;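 active = thallium flux slope and its plate-corrected score both differing from the plate sample mean at a set confidence after two filtering rounds, in either direction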;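 also: slope of fluorescence scaled to starting intensity during 10 to 20 s after thallium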
# bCat nuc transl: modulators of beta-catenin nuclear translocation; HeLa beta-catenin nuclear translocation, immunofluorescence imaging; nuclear translocation activity, % at 5 µM; 190,000 compounds, 0.3% hits; AID 1665;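 active = nuclear translocation activity above 50% at 5 µM, with a well cell count of 50 or more; inconclusive = wells under 50 cells across six images, flagged as toxic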;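 also: per-cell ratio of nuclear to cytoplasmic median beta-catenin stain intensity; plate controls were DMSO negative control for no effect and GSK-3 inhibitor IX positive control for full effect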
#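 assay system = human HeLa cells, endogenous beta-catenin | times = compound treatment 24 h, 37°C, 5% CO2 | detection = Anti-beta-catenin immunofluorescence on PFA-fixed, Triton-permeabilized cells, DAPI nuclei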
# Redox H2O2 prof: compounds producing H2O2 with reducing agent – biochemical, NIH compound library profiling, artefact control for MLSCN library redox annotation, primary screen; DTT-dependent redox cycling H2O2, phenol red/HRP absorbance; 100% = 100 µM peroxide control, 0% = buffer; activation, % at 10 µM; 200,000 compounds, 0.03% hits;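 active = activation of at least 50% relative to the plate's high and low controls in the primary single-dose screen; inactive = activation below 50%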;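 also: compound incubated with DTT at 0.8 mM final as the reducing agent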
# MT stabilize HCS: microtubule stabilization, imaging screen; HeLa tubulin immunostaining HCS, 24 h; share of cells brighter than vehicle mean+2SD; % tubulin-high responders, % at 10 µM; 200,000 compounds, 0.83% hits;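 active = plate Z-score above 3 for both tubulin-high and condensed-nucleus cell shares, with cell loss under 80%, at 10 µM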;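 also: anti alpha tubulin signal scored within the nucleus-defined area of each cell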
# KCC2 sec1: KCC2 (human) modulation, secondary assay; HEK293-KCC2, thallium flux, FluoZin2 fluorescence; stronger effect = higher value; shares compounds with Cl transport mod; normalised thallium flux (F/F0 slope) at 10 µM; 3,700 compounds, 15% hits; AID 1713;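 active = thallium flux slope above the same plate's solvent-only control mean plus 3 SD; inconclusive = the two replicate wells disagree; inactive = no significant difference from solvent-only control wells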
# KCC2 bumet counter: bumetanide-insensitive thallium flux in KCC2 cells with ouabain, counter-screen; shares compounds with Cl transport mod; HEK293-KCC2 + bumetanide/ouabain, thallium flux FluoZin2; stronger effect = higher value; normalized thallium flux at 10 µM; 3,700 compounds, 49% hits; AID 1714;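 active = thallium entry rate above the same plate's blocked-transporter control wells by more than 3 SD; inconclusive = the two repeat wells disagree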;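 also: raw slope of fluorescence over initial fluorescence between 10 and 20 s after thallium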
# KCC2 sec2: confirmation of human KCC2 transport modulators; shares compounds with Cl transport mod; HEK293-KCC2, thallium flux FluoZin2 fluorescence; actives lie on both sides; F/F0 rise rate, 10–20 s post-thallium; normalized thallium flux at 10 µM; 3,700 compounds, 23% hits; AID 1715;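 active = thallium flux slope more than 3 SD above or below the plate's solvent-only control mean, mostly below; inconclusive = the two repeat wells disagreed; inactive = no significant shift from solvent-only controls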;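 also: raw slope with 0.1% DMSO as baseline and bumetanide as block control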
# HEK293 Tl flux: counter-screen for KCC2 modulators: effect in parental HEK293 cells | shares compounds with Cl transport mod | thallium flux FluoZin2, ouabain; baseline-ratio fluorescence slope, 10–20 s after thallium | thallium flux rate (normalised fluorescence) at 10 µM | 3,700 compounds, 46% hits | AID 1716;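 active = thallium flux rate significantly above the same plate's solvent-only control wells, beyond their mean plus 3 SD; inconclusive = the two replicate wells gave conflicting results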
# KCC2 retest ouab: confirmation of human KCC2 modulators with ouabain; shares compounds with Cl transport mod; HEK293-KCC2, thallium flux FluoZin2 fluorescence; bidirectional: low = inhibitor, high = activator; raw Tl+ flux slope (below DMSO = inhibition, above = activation) at 10 µM; 3,700 compounds, 48% hits;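 active = thallium flux slope beyond 3 SD from same-plate DMSO control mean in most replicates, usually higher, sometimes lower; inconclusive = repeat tests gave conflicting results; inactive = no significant difference from controls in most replicates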;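 also: slope of initial-normalized fluorescence between seconds 10 and 20 after thallium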
# HEK counter2: counter-screen for KCC2 modulators: effect in parental HEK293 cells. shares compounds with Cl transport mod. AID 1718. 3,700 compounds, 33% hits. thallium flux FluoZin-2 fluorescence slope. thallium flux slope at 10 µM;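 active = thallium flux slope above the same plate's solvent-control mean plus 3 SD in both duplicate wells; inconclusive = duplicate wells that disagreed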;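 also: run without ouabain in cells lacking the KCC2 cotransporter; slope of fluorescence scaled to its starting value between 10 and 20 s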
# An asterisk follows results filed as active; ? = inconclusive; / = no result shown. Hits are enriched below; roughly 3.7% of the tested compounds scored in any of these assays.
SMILES,ROMK primary,Cl transport mod,bCat nuc transl,Redox H2O2 prof,MT stabilize HCS,KCC2 sec1,KCC2 bumet counter,KCC2 sec2,HEK293 Tl flux,KCC2 retest ouab,HEK counter2
COc1ccccc1CNC(=O)CN(Cc1ccc(Cl)cc1)S(C)(=O)=O,0.727,/,-0.1,-0.1,1.9,/,/,/,/,/,/
CCC(C)c1ccc(NC(=O)C2CC2)cc1 (configuration not stated),/,/,/,4.2,2.5,/,/,/,/,/,/
COCCNC(=O)CNC(=S)N(CCCN1CCOCC1)Cc1cccs1,0.474,-0.178,-3.2,-2.0,4.8,/,/,/,/,/,/
Brc1ccc(-c2csc(Nc3nc(-c4ccc(Br)cc4)cs3)n2)cc1,/,18.6*,-3.6,/,/,0.0104,0.0248*,0.0347,0.0143*,0.0268,0.0118*
CCOc1ccccc1N1CCN(c2nc3ccccc3nc2C(C#N)C(=O)OC)CC1 (configuration not stated),0.689,/,-0.2,-3.9,4.2,0.00581,0.00417,0.0289,0.00677,0.0182,0.0101
CCN(CC)C(=O)CC(c1ccc(F)cc1)c1ccc(OC)cc1 (configuration not stated),/,-0.408,0.3,0.4,4.3,/,/,/,/,/,/
O=c1c(/C=N/OCc2ccc(Cl)cc2Cl)c[nH]n1-c1cccc(Cl)n1,0.992,36.6*,0.4,-2.3,3.0,0.00805,0.0774*,0.0746*,0.0711*,0.0735*,0.0662*
CC1CCCN(C(=O)c2cccc(S(=O)(=O)Nc3cc(C(F)(F)F)ccc3Cl)c2)C1 (configuration not stated),/,-3.71*,-0.4,-0.2,9.5,0.00779,0.00511,0.033,0.00758,0.0155*,0.0106
O=C(Nc1ccc(Cl)cc1)N(C1=NCCC1)c1ccc(OC(F)F)cc1,/,-0.876,0.2,-0.1,3.2,/,/,/,/,/,/
NNC(=S)NCc1ccc2c(c1)OCO2,/,0.263,0.0,0.7,6.1,/,/,/,/,/,/
O=C(Nc1nnc(-c2ccccc2Cl)s1)C1CCN(S(=O)(=O)c2ccc(Cl)cc2)CC1,/,-0.0941,-0.2,0.0,2.8,/,/,/,/,/,/
CC(/C=C/c1ccccc1)=N\NC(=O)c1ccc(Br)cc1,-0.608,8.17*,-0.1,0.1,3.9,0.0224*,0.0284*,0.0328,0.0157*,0.0205,0.0176*
CNC(=S)N/N=C(\C)c1ccc(C(C)(C)C)cc1,/,5.73*,-1.8,0.0,2.9,0.00929,0.0177*,0.0324,0.0222*,?,0.013*
Clc1ccc2[nH]c3c(N4CCC5(CC4)OCCO5)ncnc3c2c1,/,/,5.9,2.3,9.6,/,/,/,/,/,/
CCCOc1ccc(C(=O)NC(=S)NNC(=O)c2c(-c3ccccc3)noc2C)cc1,/,62.1*,0.3,/,/,0.0215*,0.0645*,?,0.0446*,0.0398*,0.0402*
O=C(O)c1cc(-c2cccc(Cl)c2)nc2nc(N3CCCCC3)sc12,0.636,-4.21*,-0.1,-0.2,2.0,0.009,0.00581,0.0336,0.00753,0.0167*,0.0105
O=c1[nH]ncc(N/N=C/c2ccccc2)c1Cl,1.2,/,5.2,0.2,1.1,0.00754,0.00556*,0.0285,0.00792,0.0169,0.00945
COc1cc(C(=O)OCC(=O)c2cc(C)n(C)c2C)cc(OC)c1OC,1.56,6.74*,68.6*,1.5,2.3,0.0102,0.00707,0.0324,0.0078,0.0224,0.0103
CCS(=O)(=O)c1ccc(OC)c(N=Nc2ccc(O)c3ncccc23)c1,1.24,0.509,0.2,-0.3,1.1,/,/,/,/,/,/
Oc1c(C=C2N=c3ccccc3=N2)sc(=S)n1-c1ccccc1,0.233,0.171,-3.0,-0.2,3.1,/,/,/,/,/,/
O=C(Nc1cccn(Cc2cccc(F)c2)c1=O)NC1CCCCC1,-0.212,-1.74,-0.3,-0.9,4.0,/,/,/,/,/,/
CCc1cc2c(SCC#N)ncnc2s1,0.493,6.09*,-0.4,0.5,4.6,0.00658,0.0174*,0.0362,0.0165*,0.0265*,0.0165*
O=C(NC(=S)Nc1ccccc1[N+](=O)[O-])c1ccccc1,/,17.8*,-0.2,/,/,0.00757,0.0367*,?,0.0197*,0.0346*,0.0212*
COc1ccccc1/C=C/C=N/n1c(-c2ccc(C)cc2)n[nH]c1=S,/,3.26,4.5,0.0,2.7,/,/,/,/,/,/
O=C(NCc1cccnc1)c1ccc(-c2ccc(Cl)cc2)o1,/,/,1.4,-0.8,2.6,/,/,/,/,/,/
SMILES,ROMK primary,Cl transport mod,bCat nuc transl,Redox H2O2 prof,MT stabilize HCS,KCC2 sec1,KCC2 bumet counter,KCC2 sec2,HEK293 Tl flux,KCC2 retest ouab,HEK counter2
Cc1nn(-c2ccc(Cl)cc2)c(=O)c2ccccc12,-0.76,-0.969,-0.6,0.1,2.4,/,/,/,/,/,/
CC1CCC(C(=O)NNC(=O)c2cc(-c3ccco3)[nH]n2)CC1 (configuration not stated),0.0629,-2.92*,-0.1,-0.1,2.2,0.00875,0.00626,0.0289,?,?,0.00982
Cc1ccc(CN2CCC(c3cc(-c4cccs4)n[nH]3)CC2)cc1,/,-1.4,0.7,-0.2,3.1,/,/,/,/,/,/
CCSc1nc2c(sc3ccccc32)c(=O)n1C(C)C,0.414,23.8*,/,0.1,2.7,0.038*,0.115*,0.0421*,0.0546*,0.0544*,0.0212*
O=C(CSc1nc2ccccc2c(=O)n1-c1ccc(SC(F)F)cc1)Nc1ccc(N2CCOCC2)cc1,-1.16,4.48*,0.1,-1.6,5.9,0.00958,0.0145*,0.0304,0.00999*,0.0237,0.0111*
O=C(Cn1nnc2c(cnn2-c2ccc(F)cc2)c1=O)Nc1ccccc1C(F)(F)F,0.325,-3.86*,-0.1,0.2,1.5,0.00734,?,0.0326,0.00714,0.0169*,0.0102
COCCNC(=S)N/N=C(\C)c1ccc2cc(OC)ccc2c1,-1.86,10.5*,0.1,-0.7,2.1,0.00756,0.0353*,0.0331,0.0143*,0.0323*,0.0106
COC(=O)c1cc(Sc2cccc(Cl)c2Cl)ccn1,-1.2,-2.93*,2.7,-0.6,1.5,0.00688,0.00443,?,0.00614*,0.0142*,0.00998
CSc1ccccc1C(=O)N1CCN(c2ncccn2)CC1,1.08,-0.751,-2.8,-0.7,1.3,/,/,/,/,/,/
CC(NS(=O)(=O)c1cccc(Cl)c1)C(=O)Nc1ccc(-c2nc3ccccc3s2)cc1 (configuration not stated),0.0287,0.63,-3.9,0.3,1.9,/,/,/,/,/,/
